Measured values pooled from the literature.
Compare with care: the assays were run in different laboratories.
MTNR1B: Melatonin receptor type 1B (MTNR1B, Homo sapiens, UniProt P49286)
CDK7 with cyclin H: Cyclin-dependent kinase 7, with cyclin H (CDK7, Homo sapiens, UniProt P50613)

C[S+]([O-])c1ccc(-c2nc(-c3ccncc3)c(-c3ccc(F)cc3)[nH]2)cc1 (stereo not shown) has a ΔTm of 1.03 °C (Bromodomain adjacent to zinc finger domain protein 1A (BAZ1A, Homo sapiens, UniProt Q9NRL2); thermal stability, DSF; 10 µM).
COc1cc2c(CCNC(C)=O)c[nH]c2cc1I has an Emax of 97% (MTNR1B; GTPγS binding, agonist, radiometric; cell membranes).
The ΔTm of COc1cc2c(NC3CCN(C(C)C)CC3)nc(C3CCCCC3)nc2cc1OCCCN1CCCC1 is reported as 4 °C (Histone-lysine N-methyltransferase EHMT2 (EHMT2, Homo sapiens, UniProt Q96KQ7); thermal stability, DSF; 100 µM).
C[C@@H]1C(=O)O[C@H]2C[C@@]34[C@H]5C[C@@H](C(C)(C)C)[C@]36[C@@H](OC(=O)[C@@H]6O)O[C@@]4(C(=O)O5)[C@]21O has an inhibition of 35.3% (CDK7 with cyclin H; enzyme activity, inhibitor, ADP detection; 10 µM).
The Emax of CCc1ccc2scc(CCNC(C)=O)c2c1 is reported as 75% (MTNR1B; β-arrestin recruitment, agonist; MT2; 90 min).
For Nc1ncnc2occ(-c3ccc(NC(=O)Nc4cc(C(F)(F)F)ccc4F)cc3)c12, the remaining signal was 89% (Serine/threonine-protein kinase RIO3 (RIOK3, Homo sapiens, UniProt O14730); cell-free assay, inhibitor; 20 µM).
The inhibition of COc1cc2c(cc1OC)[C@@H]1Cc3ccc(OC)c(OC)c3CN1CC2 is reported as -19% (CDK7 with cyclin H; enzyme activity, inhibitor, ADP detection; 10 µM).
The Emax of COCC(CNC(C)=O)c1cccc2ccc(OC)cc12 (stereo not shown) is reported as 67% (MTNR1B; cAMP, agonist, TR-FRET; CHO-K1; 20 min).
With COc1ccc2cc3[n+](cc2c1OC)CCc1cc2c(cc1-3)OCO2 the inhibition was 22.3% (CDK7 with cyclin H; enzyme activity, inhibitor, ADP detection; 10 µM).
The Km of Cc1ccc(S(=O)(=O)NCC(=O)N2CCC[C@H]2C(=O)N[C@@H](CCCN=C(N)N)C(=O)Nc2ccc([N+](=O)[O-])cc2)cc1 is reported as 26.3 µM (Prothrombin (F2, Homo sapiens, UniProt P00734); enzyme activity, substrate, absorbance).
The inhibition of COc1cc(/C=C/C(=O)O)ccc1O is reported as -9.7% (CDK7 with cyclin H; enzyme activity, inhibitor, ADP detection; 10 µM).
With COc1ccc2ncn(CCNC(C)=O)c2c1 the Emax was 89% (MTNR1B; GTPγS binding, agonist, radiometric; cell membranes).
CN(C)C1CCN(CC#Cc2nn(C3CCCC3)c3nc(NCc4ccccc4)ncc23)C1 (stereo not shown) gave an inhibition of 7% (Death-associated protein kinase 1 (DAPK1, Homo sapiens, UniProt P53355); enzyme activity, inhibitor, FRET; 10 µM).
